The source of these data is ChEMBL document CHEMBL1126697, “Bis(heteroaryl)piperazine (BHAP) reverse transcriptase inhibitors: structure-activity relationships of novel substituted indole analogues and the identification of 1-[(5-methanesulfonamido-1H-indol-2-yl)-carbonyl]-4-[3- [(1-methylethyl)amino]-pyridinyl]piperazine monomethanesulfonate (U-90152S), a …” (J Med Chem, 1993).

As a reminder, the CC50 is the concentration giving 50% cytotoxicity. Read a low CC50 as harm at low concentration. One may read the IC50 as the concentration that inhibits the measured activity by half. As usually defined, the inhibition is the change of the read-out against control, counted positive when it falls. Low readings indicate a weak effect, high ones a strong effect.

Assay [1] concerns Human immunodeficiency virus 1. Nature of the assay: Inhibition of HIV-1 D34 replication in human peripheral blood mononuclear cells. Format: functional. The following applies: read-out: ED50 (the source's name). An outline of the steps:
(§1)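 PBMC (1×10^6 cells) infected with inoculum containing 1 ng p24 of HIV-1 D34 isolate. Supernatant p24 measured 4 days after infection. Four drug concentrations, 10-fold dilution series. ED50 given as a range when it fell between dilutions. Viability by mitogen-stimulated cell proliferation. Mesylate salts used in this assay.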

The next assay concerns MT2. Nature of the assay: Cytotoxic concentration against MT-2 cells. Type of assay: functional. The following applies: Homo sapiens. An outline of the steps:
(§2)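 HIV-1 IIIb infected MT-2 cells at multiplicity of infection 0.001. Syncytium formation scored 4 days post-infection, at peak viral cytopathic effect. Three drug concentrations, 10-fold dilution series. ED50 given as a range when it fell between dilutions. Viability by trypan blue exclusion.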

The target in assay [2] is Human immunodeficiency virus type 1 reverse transcriptase (Human immunodeficiency virus 1, UniProt Q72547). Description: In vitro inhibition of HIV-1 reverse transcriptase.
Assay [3] deals with Human immunodeficiency virus type 1 reverse transcriptase (Human immunodeficiency virus 1) (UniProt Q72547). Nature of the assay: In vitro inhibition of HIV-1 reverse transcriptase at 100 uM.
Assay [4] can be described thus: Cytotoxic concentration against PBMC cells. Type of assay: functional. Conditions: Homo sapiens. An outline of the steps: as §1
The subject of assay [5] is Human immunodeficiency virus 1. Description: Inhibition of HIV-1 IIIB replication in MT2 (human lymphocyte) cells. The following applies: Human immunodeficiency virus 1, MT2; read-out: ED50 (the source's name). Type of assay: functional. An outline of the steps: as §2
Assay [6] has as its system Human immunodeficiency virus 1. Nature of the assay: Inhibition of HIV-1 replication in human lymphocytes [peripheral blood mononuclear cells (PBMC)/D34 was determined as effective dose. Format: functional. The following applies: read-out: ED50 (the source's name). An outline of the steps:
as §1

Each structure is given as a SMILES string. Where a name gives a salt, the structure may show the parent alone.

For `CC(C)Nc1cccnc1N1CCN(C(=O)c2cc3ccc(CO)cc3[nH]2)CC1`, the values for the EC50 in assay [1] and in assay [5] were 1 nM and less than 250 nM, respectively. Besides, the CC50 (in the assay with MT2; in assay [4]) was more than 10000 nM in each case. In assay [2], the IC50 stood at 760 nM. In assay [3], this compound gave an inhibition of 98%.
With `CC(C)Nc1cccnc1N1CCN(C(=O)c2cc3ccc(C=O)cc3[nH]2)CC1`, the values for the EC50 in assay [1] and in assay [5] were 0.1 nM and less than 260 nM, respectively. Further, the half-maximal cytotoxic concentration (CC50) (in the assay with MT2; in assay [4]) was more than 10000 nM each time. The same compound returned a concentration for half-maximal inhibition (IC50) in assay [2] of 1400 nM. This compound also came in with an inhibition in assay [3] of 94%.
In the case of `COC(=O)Nc1ccc2[nH]c(C(=O)N3CCN(c4ncccc4NC(C)C)CC3)cc2c1`, in assay [1], the EC50 is 0.1 nM. For the same compound, the 50% cytotoxic concentration (CC50) (in the assay on MT2; in assay [4]) was more than 10000 nM throughout. In addition, in assay [2], inhibition was half-maximal at 2500 nM (IC50). Moreover, the inhibition in assay [3] came out at 96%.
As for `CC(C)Nc1cccnc1N1CCN(C(=O)c2cc3ccc(NS(C)(=O)=O)cc3[nH]2)CC1`, the EC50 in assay [1] was 0.1 nM; in assay [5], less than 20 nM. In addition, the CC50 (in the assay on MT2; in assay [4]) was more than 10000 nM in each case. Further, in assay [2], it took 500 nM to reach half-maximal inhibition (IC50). Besides, the inhibition in assay [3] amounted to 98%.
Regarding `CC(C)Nc1cccnc1N1CCN(C(=O)c2cc3cc(OCc4ccccc4)ccc3[nH]2)CC1`, the EC50 is 10 nM in assay [1] and less than 210 nM in assay [5]. Moreover, the CC50 (in the assay on MT2; in assay [4]) was more than 10000 nM in each case. This compound also showed an IC50 in assay [2] of 4300 nM. This compound also showed an inhibition in assay [3] of 74%.
On to `CC(C)Nc1cccnc1N1CCN(C(=O)c2cc3ccc(OCc4ccccc4)cc3[nH]2)CC1`, for which the EC50 in assay [1] was 100 nM. For the same compound, the cytotoxic concentration (CC50) (in the assay on MT2; in assay [4]) was more than 10000 nM each time. For the same compound, in assay [2], 37000 nM corresponded to half-maximal inhibition (IC50). In addition, the inhibition in assay [3] came to 65%.
Regarding `CC(C)Nc1cccnc1N1CCN(C(=O)c2cc3ccc(F)cc3[nH]2)CC1`, the EC50 in assay [1] stood at 1 nM; in assay [5], 260 nM. The CC50 (in the assay on MT2; in assay [4]) was more than 10000 nM in each case. Further, the midpoint of inhibition in assay [2], the IC50, lay at 4400 nM. In assay [3], this compound displayed an inhibition of 96%.
For `CC(C)Nc1cccnc1N1CCN(C(=O)c2cc3cc(NS(=O)(=O)C(F)(F)F)ccc3[nH]2)CC1`, the EC50 in assay [1] worked out at 100 nM; in assay [5], 200 nM. The cytotoxic concentration (CC50) (in the assay on MT2; in assay [4]) was more than 10000 nM each time. The 50% inhibitory concentration (IC50) in assay [2] came out at 8300 nM. For the same compound, the inhibition in assay [3] is 94%.
In the case of `CC(C)Nc1cccnc1N1CCN(C(=O)c2cc3cc(O)ccc3[nH]2)CC1`, the EC50 in assay [1] is 1 nM; in assay [5] it was less than 260 nM. Also, the CC50 (in the assay with MT2; in assay [4]) was more than 10000 nM throughout. The compound further registered an IC50 in assay [2] of 1300 nM. Also, the inhibition in assay [3] was 98%.
With `CC(C)Nc1cccnc1N1CCN(C(=O)c2cc3ccccc3[nH]2)CC1`, the EC50 in assay [1] was 1 nM; in assay [5] it was 300 nM. Further, the CC50 (in the assay on MT2; in assay [4]) was more than 10000 nM throughout. This compound also showed a concentration for half-maximal inhibition (IC50) in assay [2] of 1200 nM. For the same compound, in assay [3], the inhibition is 96%.
Consider `CC(C)Nc1cccnc1N1CCN(C(=O)c2cc3ccc(OS(C)(=O)=O)cc3[nH]2)CC1`, for which the CC50 (in the assay on MT2; in assay [4]) was more than 10000 nM throughout. Besides, in assay [2], half-maximal inhibition (IC50) required 2200 nM. This compound displayed an inhibition in assay [3] of 97%.
For `CCNc1cccnc1N1CCN(C(=O)c2cc3cc(OC)ccc3[nH]2)CC1` [ATEVIRDINE MESYLATE], the EC50 in assay [1] is 1 nM; in assay [5] it was less than 200 nM. In addition, the CC50 (in the assay on MT2; in assay [4]) was more than 10000 nM throughout. This compound returned an inhibition in assay [3] of 92%.
As to `CCc1cc(NCc2nc3c(Cl)ccc(Cl)c3o2)c(O)nc1C` [L-697661], the EC50 in assay [1] was less than 0.1 nM; in assay [5] it was less than 300 nM. Further, the CC50 (with MT2; in assay [4]) was more than 10000 nM throughout. In addition, in assay [2], the IC50 worked out at 2700 nM. Further, the inhibition in assay [3] came out at 98%.
For the compound `CC(=O)Nc1ccc2[nH]c(C(=O)N3CCN(c4ncccc4NC(C)C)CC3)cc2c1`, the EC50 was 10 nM in assay [1] and more than 10000 nM in assay [5]. Further, the cytotoxic concentration (CC50) (in the assay with MT2; in assay [4]) was more than 10000 nM each time. Also, in assay [2], the half-maximal inhibitory concentration (IC50) turned out to be 1800 nM. In assay [3], this compound returned an inhibition of 94%.
As for `CCNc1cccnc1N1CCN(C(=O)c2cc3cc(O)ccc3[nH]2)CC1`, the CC50 (in the assay on MT2; in assay [4]) was more than 10000 nM throughout. In assay [2], this compound came in with a half-maximal inhibitory concentration (IC50) of 2000 nM. In assay [3], this compound came in with an inhibition of 89%. The EC50 in assay [6] was 10 nM; in assay [5] it was 270 nM.
For the compound `Cc1ccc2[nH]c(C(=O)N3CCN(c4ncccc4NC(C)C)CC3)cc2c1`, the EC50 in assay [1] came to 10 nM; in assay [5] it was 260 nM. In addition, the 50% cytotoxic concentration (CC50) (with MT2; in assay [4]) was more than 10000 nM each time. Further, the IC50 in assay [2] is 34000 nM. The inhibition in assay [3] amounted to 68%.
For the compound `Cc1ccnc2c1NC(=O)c1cccnc1N2C1CC1` [NEVIRAPINE], the EC50 in assay [1] came to 10 nM. In addition, the cytotoxic concentration (CC50) (in the assay on MT2; in assay [4]) was more than 10000 nM each time. Further, the inhibition in assay [3] came out at 93%.
Regarding `CCNc1cccnc1N1CCN(C(=O)c2cc3ccccc3[nH]2)CC1`, the EC50 in assay [1] is 10 nM; in assay [5], 300 nM. Moreover, the CC50 (with MT2; in assay [4]) was more than 10000 nM in each case. This compound also displayed an IC50 in assay [2] of 4000 nM. Further, in assay [3], the inhibition was found to be 96%.
Turning to `CC(C)Nc1cccnc1N1CCN(C(=O)c2cc3cc(N)ccc3[nH]2)CC1`, the EC50 in assay [1] was determined as 10 nM. The CC50 (in the assay on MT2; in assay [4]) was more than 10000 nM throughout. Further, in assay [2], the half-maximal inhibitory concentration (IC50) was found to be 1000 nM. Further, the inhibition in assay [3] came to 94%.
With `COc1ccc2cc(C(=O)N3CCN(c4ncccc4NC(C)C)CC3)[nH]c2c1`, the EC50 is 10 nM in assay [1] and less than 250 nM in assay [5]. The CC50 (with MT2; in assay [4]) was more than 10000 nM each time. This compound also yielded a half-maximal inhibitory concentration (IC50) in assay [2] of 1300 nM. The same compound displayed an inhibition in assay [3] of 97%.
As for `CC(C)Nc1cccnc1N1CCN(C(=O)c2cc3ccc(C#N)cc3[nH]2)CC1`, the cytotoxic concentration (CC50) (in the assay on MT2; in assay [4]) was more than 10000 nM each time. 3900 nM corresponded to half-maximal inhibition in assay [2] (IC50). The compound also yielded an inhibition in assay [3] of 74%.
For the compound `CC(C)Nc1cccnc1N1CCN(C(=O)c2cc3cc(NC(=O)C(F)(F)F)ccc3[nH]2)CC1`, the figures for the EC50 in assay [1] and in assay [5] were 1 nM and 210 nM, respectively. Also, the CC50 (in the assay with MT2; in assay [4]) was more than 10000 nM throughout. In addition, the half-maximal inhibitory concentration (IC50) in assay [2] turned out to be 27000 nM. The compound also yielded an inhibition in assay [3] of 85%.
For the compound `CC(C)Nc1cccnc1N1CCN(C(=O)c2cc3cc(OS(C)(=O)=O)ccc3[nH]2)CC1`, the cytotoxic concentration (CC50) (in the assay on MT2; in assay [4]) was more than 10000 nM throughout. This compound also returned a concentration for half-maximal inhibition (IC50) in assay [2] of 5500 nM. The compound further gave an inhibition in assay [3] of 97%.
Turning to `Cc1cn([C@H]2C[C@H](N=[N+]=[N-])[C@@H](CO)O2)c(=O)[nH]c1=O` [ZIDOVUDINE], the results for the EC50 in assay [1] and in assay [5] were 1 nM and 70 nM, respectively. Moreover, the cytotoxic concentration (CC50) (in the assay with MT2; in assay [4]) was more than 10000 nM throughout.
`CC(C)Nc1cccnc1N1CCN(C(=O)c2cc3ccc(O)cc3[nH]2)CC1`: the 50% cytotoxic concentration (CC50) (with MT2; in assay [4]) was more than 10000 nM each time. Also, the midpoint of inhibition in assay [2], the IC50, lay at 1200 nM. This compound also had an inhibition in assay [3] of 97%.
`CC(C)Nc1cccnc1N1CCN(C(=O)c2cc3cc(N(C)S(C)(=O)=O)ccc3[nH]2)CC1`: in assay [1], the EC50 worked out at 1 nM. For the same compound, the CC50 (with MT2; in assay [4]) was more than 10000 nM in each case. Besides, in assay [2], the IC50 was found to be 5600 nM. Moreover, the inhibition in assay [3] is 95%.
Take `CC(C)Nc1cccnc1N1CCN(C(=O)c2cc3cc(NS(C)(=O)=O)ccc3[nH]2)CC1` [DELAVIRDINE]: the EC50 was 0.1 nM in assay [1] and 10 nM in assay [5]. The values for the CC50 (with MT2; in assay [4]) were more than 30000 nM and more than 10000 nM, respectively.
